From PubChem
This is one part of a sample in which hits are shown more often than they occur.
L major viab = Leishmania major promastigote growth inhibition; Leishmania major promastigotes, resazurin fluorescence viability; inhibition, % at 10 µM; 200,000 compounds, 9% hits; AID 1063; in the data active means inhibition above about 50%;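 further: promastigotes grown with compound for 44 hours at 28 °C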
CHOP inh = inhibitors of CHOP induction in ER stress response | inhibition, % at 10 µM | 220,000 compounds, 3.8% hits | CHO-K1 CHOP-promoter luciferase, tunicamycin-induced, 15-18 h;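 active means compounds that reduced the stress-induced luciferase reporter signal by more than about 70% of percent inhibition, limit read from the data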
Dynein transport = blocks dynein driven cargo transport along microtubules; 3617.4 mouse cells, GR-EGFP nuclear translocation imaging; test concentration mostly 20 µM; stimulated with dexamethasone, 1 µM; stronger effect = lower value; z-score, hits read low; 220,000 compounds, 0.47% hits; AID 1381;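 active means plate z-score of nuclear minus cytoplasmic receptor signal below a set negative limit, without overly bright fluorescence or cell loss, cut at about -3.5 in these data, passing the limit was not always enough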;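 further: z-score of nuclear minus cytoplasmic ring GR-EGFP intensity difference per well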
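Buffer or medium: tetracycline-free induction medium containing charcoal-stripped FBS / Reagent: dexamethasone agonist, 1.0 µM final, for 30 min / Technique: automated 10x imaging of fixed Hoechst-stained cells / Times: induction 48 h, compound 1 h, agonist 30 min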
CHOP UPR activ = activators of apoptotic arm of unfolded protein response (CHOP). AID 449763. 330,000 compounds, 0.34% hits. CHO-CHOP luciferase reporter, UPR activation, luminescence; percent of tunicamycin response over DMSO baseline. activation, % at 10 µM;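 active means at 10 µM dose, activation of 40% or more, normalized to positive control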
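Test system: CHO-CHOP cells, stable luciferase reporter of PERK-eIF2a-CHOP signalling | Quantity: 500 CHO-CHOP cells per well | Buffer or medium: F12 plus 10% serum | Compound dosing: 10 µM single point, 0.5% DMSO | Schedule: 6 h compound treatment, 37 °C | Signal: Luciferase luminescence | Control set: Tunicamycin high control, DMSO low control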
XBP1 UPR activ = activators of adaptive arm of unfolded protein response (XBP1) | CHO-XBP1 luciferase reporter, IRE1-XBP1 UPR activation, luminescence; percent of tunicamycin response, DMSO as zero | activation, % at 20 µM | 330,000 compounds, 0.33% hits | AID 463104;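 active means versus positive control, 20 µM dose yields 30% or more activation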
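Material: IRE1-XBP1 luciferase reporter CHO line / Quantity: one thousand reporter cells per well / Buffer or medium: F12 with 10% serum / Compound: 20 µM single concentration, DMSO 1% / Times: 6 h treatment, 37 °C / Detection: Steady-Glo luciferase glow luminescence, 10 min after reagent addition / Benchmarks: tunicamycin high, DMSO low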
T cruzi inh = blocks replication of Trypanosoma cruzi | 300,000 compounds, 1.4% hits | inhibition, % (concentration not given with the values) | T. cruzi beta-gal in NIH3T3, luminescence, 90 h | AID 1885;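 active means mean inhibition across valid replicates above about 55%, limit read from the data; inconclusive means mean below that limit but half or more replicates reach it; inactive means mean below it, under half of replicates reach it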;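 further: signal also drops with host cell toxicity which is not excluded here; higher percent means less beta-gal luminescence so fewer parasites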
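System – NIH/3T3 host cells with β-galactosidase reporter T. cruzi · Doses – single 50 nL compound addition per well in DMSO · Reagent – 5000 T. cruzi trypomastigotes/well · Medium – Low-serum DMEM with 2% FBS · Timing – ≥90 h infection period, 3 h prior cell attachment · Evaluation – parasite load inhibition, % · Technique – GalScreen luminescence, 60 min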
Each line names hits and unclear results; the compound was inactive in the other large screens.

COc1ccc(CCN2CNc3c(c(=O)n(C)c(=O)n3C)C2)cc1	none
COc1cc(NC(=O)COC(=O)CNS(=O)(=O)c2ccc(F)c(F)c2F)cc(OC)c1	none
CC1CN(CCOc2ccccc2-c2ccccc2)CC(C)O1 (stereo unspecified)	none
COc1ccc2c(c1)OC[C@H]1[C@H]2N2C(=O)CN(CCc3c[nH]c4ccccc34)C(=O)[C@@]2(C)[C@H]1c1ccccc1	none (no result: L major viab, CHOP inh, Dynein transport, T cruzi inh)
Cc1ccc(-c2csc(NC(=O)CCNC(=O)c3ccccc3Cl)n2)cc1	L major viab 84
Cc1cnc(NC(=O)c2c(O)c3cccc4c3n(c2=O)CCC4)s1	CHOP inh 75.9 (no result: CHOP UPR activ, XBP1 UPR activ)
COc1ccccc1/C=C/CN1CCCC(CCC(=O)NCc2ccccc2F)C1 (stereo unspecified)	T cruzi inh 75.8
O=C(O)CC1S/C(=N/N=C/C=C/c2ccccc2[N+](=O)[O-])NC1=O (stereo unspecified)	none
O=C(N/C(=C\c1ccc(F)cc1)C(=O)N1CCOCC1)c1ccccc1	none (no result: L major viab, CHOP inh, Dynein transport)
O=C(CNC(=S)N(Cc1ccccc1)Cc1cccs1)NCc1ccc(F)cc1	none (no result: CHOP UPR activ, XBP1 UPR activ)
O=C(O)c1cc(NS(=O)(=O)c2ccc(N3CCCCC3)c([N+](=O)[O-])c2)cc(C(=O)O)c1	L major viab 77
O=[N+]([O-])c1cc(S(=O)(=O)C(F)(F)F)ccc1N1CCN(c2ccccc2)CC1	L major viab 68
CC(=O)N/N=C\c1cccc(OC/C=C/c2ccccc2)c1	none (no result: L major viab, CHOP inh, Dynein transport, T cruzi inh)
O=C1CC(c2cc([N+](=O)[O-])ccc2Cl)c2c(ccc3ccccc23)N1 (stereo unspecified)	L major viab 92
CC(C)(C)c1ccc(OCCCCCCN2CCNCC2)cc1	none (no result: L major viab, CHOP inh, Dynein transport)
CCOC(=O)c1c(NC(=O)CN(C)C2CCN(C)CC2)sc(C(=O)Nc2ccccc2)c1C	L major viab 101
CCCN1CCc2c(sc3nc(SCC)n(-c4ccc(OC)cc4)c(=O)c23)C1	none (no result: L major viab, CHOP inh, Dynein transport)
Cc1ccc(-c2noc(CCCc3ccccc3)n2)cc1	none
CSc1nc2nccc(-c3ccc(Cl)cc3)n2n1	none
O=C(/C(=C/O)N=Nc1ccc(Cl)cc1)c1ccncc1	L major viab 100
CCN(C[C@H]1N[C@@](Cc2ccccc2)(C(=O)OC)[C@H]2C(=O)N(Cc3ccccc3)C(=O)[C@@H]12)C(=O)Nc1ccc(C(F)(F)F)cc1	none (no result: L major viab, CHOP inh, Dynein transport, T cruzi inh)
O=S1(=O)c2ccc(Br)cc2N2CCC[C@@H]2CN1Cc1ccccc1	none (no result: L major viab, CHOP inh, Dynein transport, T cruzi inh)
C/C(=N\NC(=O)Cc1ccc(Cl)cc1)c1ccccc1O	T cruzi inh 63 (no result: L major viab, CHOP inh, Dynein transport)
CCCc1cc(=O)oc2cc(OCC(=O)N3CCN(C(=O)C4COc5ccccc5O4)CC3)ccc12 (stereo unspecified)	none (no result: L major viab, CHOP inh, Dynein transport)
O=C(CCC(=O)OCC(=O)c1ccc(-c2ccccc2)cc1)Nc1cccc2cccnc12	none
COc1cccc(CNC(=O)c2cc3c(cc2Cl)N2CCCCCC2=NS3(=O)=O)c1	none (no result: L major viab, CHOP inh, Dynein transport)
O=C(NC1CCCCC1)C(c1ccncc1)N(Cc1ccccc1)C(=O)c1ccc(-c2ccccc2)[nH]1 (stereo unspecified)	L major viab 99, T cruzi inh 70
Cc1ccc(S(=O)(=O)N2CCC(=O)N(C(COCc3ccc(Cl)cc3Cl)Cc3ccccc3)CC2)cc1 (stereo unspecified)	T cruzi inh 75
Cc1ccc(-c2cc(C(=O)NCc3cnn(C)c3C)c3cc(Br)ccc3n2)cc1	CHOP inh 78
O=C1C=C(c2ccc(OC(F)(F)F)cc2)C[C@@H](c2ccc(Cl)cc2)C1	none (no result: L major viab, CHOP inh, Dynein transport, T cruzi inh)
Cc1ccc(N2C(=O)C3C4C=CC(CC4)C3C2=O)c([N+](=O)[O-])c1 (stereo unspecified)	none (no result: L major viab, CHOP inh, Dynein transport)
CCOC(=O)c1csc(NC(=O)c2ccc3c(c2)OCCO3)n1	none (no result: L major viab, CHOP inh, Dynein transport)
O=[N+]([O-])c1ccc(S(=O)(=O)Nc2ccc(-c3ccc(N4CCCC4)nn3)cc2)cc1	T cruzi inh 55 (no result: L major viab, CHOP inh, Dynein transport)
CCN1C=C(Cc2cccs2)C2=C(C1)C(c1cccs1)C(C#N)=C(N)O2 (stereo unspecified)	L major viab 55.5
O=C(C[C@H]1C/C=C\CCC(=O)O[C@@H](c2ccccc2)CNC1=O)NCCO	none (no result: L major viab, CHOP inh, Dynein transport, T cruzi inh)
c1ccc2c(N3CCCCC3)nc(N3CCCC3)nc2c1	L major viab 99
N#Cc1cc2ccc(N3CCOCC3)cc2cc1C#N	L major viab 99 (no result: CHOP inh)
NC(=O)c1nc(C(=O)N2CCN(c3ccccc3)CC2)c2ccccc2n1	none (no result: L major viab, CHOP inh, Dynein transport, T cruzi inh)
COCCN(C(=O)CCCC(=O)Nc1ccccn1)C(C(=O)NC1CCCCC1)c1ccc(C)cc1 (stereo unspecified)	none
Cc1c([N+](=O)[O-])cc(C(=O)Nc2ccc(Cc3ccncc3)cc2)cc1[N+](=O)[O-]	L major viab 98.5, CHOP inh 77.3, T cruzi inh 59.3
Cc1nn(Cc2ccccc2Cl)c2sc(C(=O)Nc3nccs3)cc12	CHOP inh 84
O=C(O)CCNC(=O)/C(=C/C=C/c1ccccc1)NC(=O)c1ccccc1	CHOP inh 74
COc1cccc(/C=C/c2ccncc2)c1OC	L major viab 86
Cc1ccc2c(c1)c(C)c(C)n2CC(O)Cn1nc(C)c(Br)c1C (stereo unspecified)	CHOP inh 86
O=c1c2cccnc2[nH]c(=S)n1CCCN1CCN(c2ccccc2F)CC1	CHOP inh 89
O=C(C[n+]1ccc(Cc2ccccc2)cc1)Nc1ccccc1	none
CCOC(=O)c1cc(CC)sc1NC(=O)Cc1ccccc1	CHOP inh 85.3
O=C(NCC1COc2ccccc2O1)c1ccc(NC(=O)C(c2ccccc2)c2ccccc2)cc1 (stereo unspecified)	L major viab 92, T cruzi inh 85
O=C(COc1coc(CN2CCCc3ccccc32)cc1=O)Nc1cccc([N+](=O)[O-])c1	none (no result: L major viab, CHOP inh, Dynein transport)
COc1ccc(-n2c(C)nc3c(cnn3-c3ccc(Cl)cc3)c2=O)cc1	CHOP inh 83
CCc1ccc(NC(=O)CSc2nc3cc(C(=O)OC)ccc3c(=O)n2Cc2ccco2)cc1	none
CCOc1ccccc1NC(=O)/C=C/C(N)=O	L major viab 100
C=CCN(C)CC/C=C1\c2ccccc2CSc2ccccc21	L major viab 100
CS(=O)(=O)NCCSCc1c(Cl)cccc1Cl	T cruzi inh 75
CCN1CCN(CCOc2ccc(Br)cc2C)CC1	L major viab 93
CC(=O)NCCC(=O)N1CCCC(N2CCN(c3cccc(Cl)c3)CC2)C1 (stereo unspecified)	none (no result: L major viab, CHOP inh, Dynein transport)
CCOC(=O)c1ccc(-n2c(C)nc3c(cnn3-c3ccccc3Cl)c2=O)cc1	none
Cc1cccc(OCC(=O)N/N=C/CC(C)c2ccccc2)c1C (stereo unspecified)	CHOP inh 77
Clc1cccc(OCCN2CCCC2)c1	none (no result: L major viab, CHOP inh, Dynein transport)
